ChEMBL document CHEMBL1144697, “9-cyano-1-azapaullone (cazpaullone), a glycogen synthase kinase-3 (GSK-3) inhibitor activating pancreatic beta cell protection and replication” (J Med Chem, 2008)
Activity calls are given as the source filed them. No cut-off for these calls is given here.

Experiments:
[1] = target: Glycogen synthase kinase-3 (Homo sapiens, UniProt P49840+P49841); assay: Inhibition of GSK3alpha/beta in pig brain; set-up: species or system Sus scrofa; conditions: target entry is the homologue from another species
[2] = Inhibition of starfish CDK1/cyclin B; set-up: species or system Asteroidea
Summary of the method: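 Kinase inhibition assays at 15 µM final ATP, run in triplicate.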

[3] = target: Cyclin-dependent kinase 5/CDK5 activator 1 (Homo sapiens, UniProt Q00535); assay: Inhibition of recombinant CDK5/p25 expressed in Escherichia coli
INS-1E [4] = assay: Inhibition of glucose and palmitate-induced apoptosis in rat INS-1E cells by DNA fragmentation assay; format: functional, cell-based
Summary of the method: (§1)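 INS-1E cells preincubated 1 h with compound (µM), then exposed to toxic high glucose/palmitate for 24 h. Apoptosis read as cytosolic DNA fragments or caspase activity, as fold change versus untreated control ± SD. At least four wells per point; Student's t test against glucose/palmitate alone.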

[5] = Activation of cyclophilin B gene expression in rat INS-1E cells at 10 uM after 24 hrs relative to control; format: functional, cell-based
Summary of the method: (§2)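 Compound added to INS-1E cells for 4 h or 24 h. Pax4 and cyclophilin B transcripts quantified by qRT-PCR. Reported as fold change versus vehicle-treated control, with the control level set to 1. Mean of triplicates ± SD.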

SH-SY5Y = assay: Inhibition of GSK3 in human SHSY5Y cells assessed as beta-casein phosphorylation level in presence of MG132; format: cell-based; conditions: in the assay text read “beta-catenin” for “beta-casein”
Summary of the method: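 Nearly confluent SH-SY5Y cells in DMEM with 10% FCS were co-treated with compound across a concentration range plus 2 µM MG132, DMSO ≤1% final. Phospho-β-catenin (Ser33/Ser37/Thr41) measured by ELISA and expressed as % of cells given MG132 alone (100%).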

INS-1E [6] = assay: Inhibition of glucose and palmitate-induced apoptosis in rat INS-1E cells by caspase activity assay; format: functional, cell-based; summary of the method: as §1
[7] = Activation of Pax4 RNA expression in rat INS-1E cells at 10 uM after 24 hrs relative to control; format: functional, cell-based; summary of the method: as §2
[8] = Activation of cyclophilin B gene expression in rat INS-1E cells at 10 uM after 4 hrs relative to control; format: functional, cell-based; summary of the method: as §2
[9] = Activation of Pax4 RNA expression in rat INS-1E cells at 10 uM after 4 hrs relative to control; format: functional, cell-based; summary of the method: as §2
INS-1E [10] = assay: Protection against glucose and palmitate-induced toxicity in rat INS-1E cells after 24 hrs; format: functional, cell-based
Summary of the method: (§3)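 INS-1E cells treated with compound over a concentration range, with or without 0.3 mM BSA-coupled palmitate plus 25 mM glucose for 24 h. Viability/metabolic activity measured as an indirect readout of mitochondrial energy production. At least four wells per point; representative of ≥3 independent studies.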

INS-1E [11] = assay: Stimulation of rat INS-1E cell replication assessed as BrdU incorporation; format: functional, cell-based
Summary of the method: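 INS-1E cells exposed to compound at various concentrations for 24 h. Replication measured as BrdU incorporation, given as fold increase versus untreated cells ± SD. At least four wells per point, two independent studies, Student's t test.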

Pancreatic beta cell [12] = assay: Stimulation of rat primary beta cell replication at 5 uM; format: functional
Summary of the method: (§4)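 Isolated rat islets incubated with compound for 72 h, then disaggregated and spotted onto slides. Cells double-immunostained for C-peptide and Ki-67. Replication scored as % Ki-67+ among C-peptide+ cells, compared with untreated islets.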

[13] = Activation of cyclophilin B gene expression in rat INS-1E cells at 1 uM after 24 hrs relative to control; format: functional, cell-based; summary of the method: as §2
[14] = Activation of Pax4 RNA expression in rat INS-1E cells at 1 uM after 24 hrs relative to control; format: functional, cell-based; summary of the method: as §2
[15] = Activation of Pax4 RNA expression in rat INS-1E cells at 1 uM after 4 hrs relative to control; format: functional, cell-based; summary of the method: as §2
[16] = Activation of cyclophilin B gene expression in rat INS-1E cells at 1 uM after 4 hrs relative to control; format: functional, cell-based; summary of the method: as §2
[17] = Activation of Pax4 RNA expression in rat beta cells at 2 uM after 4 hrs relative to control; format: functional, cell-based; conditions: Pancreatic beta cell
Summary of the method: (§5)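 Primary rat islets exposed to compound for 4 h. Pax4 and cyclophilin B expression measured by qRT-PCR as fold change versus vehicle-treated control (set to 1). Triplicates, mean ± SD.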

[18] = Activation of cyclophilin B gene expression in rat beta cells at 2 uM after 4 hrs relative to control; format: functional, cell-based; conditions: Pancreatic beta cell; summary of the method: as §5
Pancreatic beta cell [19] = assay: Stimulation of rat primary beta cell replication at 0.5 uM; format: functional; summary of the method: as §4
[20] = Inhibition of glucose and palmitate-induced apoptosis in rat INS-1E cells at 2 uM by caspase activity assay; format: functional; set-up: scale not given: the % may be the effect or the level left; summary of the method: as §1
[21] = Inhibition of glucose and palmitate-induced apoptosis in rat INS-1E cells at 2 uM by DNA fragmentation assay; format: functional; set-up: scale not given: the % may be the effect or the level left; summary of the method: as §1
INS-1E [22] = assay: Protection against glucose and palmitate-induced toxicity in rat INS-1E cells at 2 uM after 24 hrs; format: functional, cell-based; summary of the method: as §3
INS-1E [23] = assay: Suppression of metabolic activity in rat INS-1E cells at 1 uM; format: functional, cell-based; summary of the method: as §3
INS-1E [24] = assay: Protection against glucose and palmitate-induced toxicity in rat INS-1E cells at 0.3 uM after 24 hrs; format: functional, cell-based; summary of the method: as §3
Pancreatic beta cell [25] = assay: Stimulation of rat primary beta cell replication at 2 uM; format: functional; summary of the method: as §4

Chain of Cyclin-dependent kinase 5/CDK5 activator 1 (Q00535 whole entry, the tested form may be a part): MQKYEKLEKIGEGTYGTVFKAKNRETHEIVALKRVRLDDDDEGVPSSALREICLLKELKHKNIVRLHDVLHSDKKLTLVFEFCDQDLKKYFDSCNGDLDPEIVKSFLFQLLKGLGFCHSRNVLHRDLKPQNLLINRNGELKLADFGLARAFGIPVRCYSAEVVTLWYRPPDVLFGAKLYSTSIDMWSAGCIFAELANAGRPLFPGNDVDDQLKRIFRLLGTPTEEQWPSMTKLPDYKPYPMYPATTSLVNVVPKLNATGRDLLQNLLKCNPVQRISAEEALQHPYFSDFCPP
Chain of Cyclin-dependent kinase 5/CDK5 activator 1 (Q15078 whole entry, further chain, the tested form may be a part): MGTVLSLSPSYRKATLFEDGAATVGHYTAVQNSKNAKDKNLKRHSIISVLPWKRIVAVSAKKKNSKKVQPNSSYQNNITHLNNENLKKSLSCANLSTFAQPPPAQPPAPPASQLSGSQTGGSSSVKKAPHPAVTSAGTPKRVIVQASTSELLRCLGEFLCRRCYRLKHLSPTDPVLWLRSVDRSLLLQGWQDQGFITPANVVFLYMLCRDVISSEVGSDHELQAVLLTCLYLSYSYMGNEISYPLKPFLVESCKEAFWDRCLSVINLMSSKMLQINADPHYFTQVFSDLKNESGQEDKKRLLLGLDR

Row | SMILES | IC50 [1] [µM] | IC50 [2] [µM] | IC50 [3] [µM] | also measured
1 | O=C1Cc2c([nH]c3ccc(O)cc23)-c2ncccc2N1 | 1.4 | 4 | 5 | 
2 | O=C1Cc2c([nH]c3ccc(C(F)(F)F)cc23)-c2ncccc2N1 | 0.008 | 1.65 | 10 | Activity (INS-1E [4]): Active; Fold change [5]: 1.3; Activity (SH-SY5Y): Dose-dependent effect; Activity (INS-1E [6]): Active; Fold change [7]: 0.61; Fold change [8]: 1.2; Fold change [9]: 0.72; Activity (INS-1E [10]): Active; Activity (INS-1E [11]): Dose-dependent effect
3 | Cc1cnc(-c2cnc(NCCNc3ccc(C#N)cn3)nc2-c2ccc(Cl)cc2Cl)[nH]1 [LADUVIGLUSIB] |  |  |  | Fold change [5]: 1.12; Activity (Pancreatic beta cell [12]): 2.5; Fold change [7]: 0.76; Fold change [8]: 1.31; Fold change [9]: 0.78
4 | N#Cc1cc(I)c2[nH]c3c(c2c1)CC(=O)Nc1cccnc1-3 | 0.12 | 0.41 | 2 | 
5 | COc1ccc2[nH]c3c(c2c1)CC(=O)Nc1cccnc1-3 | 0.8 | 2 | 4 | 
6 | O=C1Cc2c(oc3ccc(Cl)cc23)-c2ccccc2N1 | > 10 | > 10 | > 10 | 
7 | O=C1Cc2c(oc3ccc(Br)cc23)-c2ccccc2N1 | > 10 | > 10 | > 10 | 
8 | O=C1Cc2c(n(Cc3ccccc3)c3ccccc23)-c2cnccc2N1 | 0.41 | > 10 | > 10 | 
9 | O=C1Cc2c(n(Cc3ccccc3)c3ccccc23)-c2ncccc2N1 | 2.1 | > 10 | > 10 | 
10 | Cn1c2c(c3ccccc31)CC(=O)Nc1ccncc1-2 | 0.4 | 8 | > 10 | 
11 | O=C1Cc2c([nH]c3ccc(F)cc23)-c2cnccc2N1 | 0.051 | 1.2 | 0.26 | 
12 | O=C1Cc2c([nH]c3ccc(Br)cc23)-c2cnccc2N1 | 0.052 | 0.11 | 0.18 | 
13 | O=C1Cc2c([nH]c3c(F)cc(F)cc23)-c2ncccc2N1 | 1.8 | > 10 | > 10 | 
14 | O=C1Cc2c([nH]c3ccc(F)cc23)-c2ncccc2N1 | 0.08 | 4.5 | 3 | Activity (INS-1E [4]): Active; Fold change [5]: 0.97; Activity (INS-1E [6]): Active; Fold change [7]: 0.45; Fold change [8]: 1.14; Fold change [9]: 0.97; Activity (INS-1E [10]): Active; Activity (INS-1E [11]): Dose-dependent effect
15 | O=C1Cc2c([nH]c3ccc(Br)cc23)-c2ncccc2N1 [AZAKENPAULLONE] |  | 2 |  | 
16 | O=C1Cc2c([nH]c3ccc(Cl)cc23)-c2cnccc2N1 | 0.018 | 0.12 | 0.21 | 
17 | CCn1c2c(c3ccccc31)CC(=O)Nc1ccncc1-2 | 0.8 | 3.8 | > 10 | 
18 | O=C1Cc2c([nH]c3ccc(Cl)cc23)-c2ncccc2N1 | 0.063 | > 10 | > 10 | 

Row | SMILES | IC50 [1] [µM] | IC50 [2] [µM] | IC50 [3] [µM] | also measured
19 | N#Cc1ccc2c(c1)-c1[nH]c3ccc(C#N)cc3c1CC(=O)N2 | 0.028 | 0.12 | 0.73 | 
20 | N#Cc1ccc2[nH]c3c(c2c1)CC(=O)Nc1ccc(Br)nc1-3 | 3.8 |  | 10 | 
21 | O=C1Cc2c(oc3ccccc23)-c2ccccc2N1 | > 10 | > 10 | > 10 | 
22 | O=C1Cc2c([nH]c3ccc(Br)cc23)-c2ccccc2N1 [KENPAULLONE] |  |  |  | Activity (SH-SY5Y): Dose-dependent effect
23 | O=C1Cc2c([nH]c3cc(Cl)cc(Cl)c23)-c2ncccc2N1 | 0.8 | > 30 | 100 | 
24 | O=C1Nc2cc(Br)ccc2/C1=C1/Nc2ccccc2/C1=N\O |  |  |  | Fold change [13]: 1.2; Fold change [14]: 0.81; Fold change [15]: 1.02; Fold change [16]: 1.04
25 | Cc1ccc2[nH]c3c(c2c1)CC(=O)Nc1cccnc1-3 | 0.13 | 8 | > 10 | 
26 | CCn1c2c(c3ccccc31)CC(=O)Nc1cccnc1-2 | 13 | > 10 | > 10 | 
27 | COc1ccc2[nH]c3c(c2c1)CC(=O)Nc1ccncc1-3 | 0.39 | 0.2 | 0.4 | 
28 | N#Cc1ccc2[nH]c3c(c2c1)CC(=O)Nc1cccnc1-3 [CAZPAULLONE] | 0.008 | 0.5 | 0.3 | Fold change [13]: 1.42; Activity (INS-1E [4]): Active; Fold change [17]: 2.4; Activity (SH-SY5Y): Dose-dependent effect; Activity (INS-1E [6]): Active; Fold change [14]: 0.56; Fold change [18]: 0.73; Fold change [15]: 4.87; Activity (Pancreatic beta cell [19]): 2.5; Fold change [16]: 1.11; Activity [20]: >50%; Activity [21]: >50%; Activity (INS-1E [22]): Active; Activity (INS-1E [23]): Active; Activity (INS-1E [10]): Active; Activity (INS-1E [24]): Active; Activity (Pancreatic beta cell [25]): inactive; Activity (INS-1E [11]): Dose-dependent effect
29 | O=C1Cc2c(n3c4c(cccc24)CC3)-c2ncccc2N1 | 0.41 | > 10 | > 10 | 
30 | O=C1Cc2c([nH]c3ccc(C(=O)O)cc23)-c2ncccc2N1 | 100 | 2.2 | 30 | 
31 | N#Cc1ccc2[nH]c3c(c2c1)CC(=O)Nc1ccncc1-3 | 0.021 | 0.031 | 0.032 | 
32 | O=C1Cc2c([nH]c3ccc(C(F)(F)F)cc23)-c2cnccc2N1 | 0.013 | 0.19 | 0.12 | 
33 | O=C1Cc2c([nH]c3ccc(I)cc23)-c2ncccc2N1 | 0.025 | 1 | 6 | Activity (INS-1E [10]): Active
34 | Cn1c2c(c3ccccc31)CC(=O)Nc1cccnc1-2 | 1 | > 10 | 3 | 
35 | O=C1Cc2c([nH]c3ccccc23)-c2ncccc2N1 | 0.8 | 7 | 9 | 
36 | O=C1Cc2c(n(-c3ccccc3)c3ccccc23)-c2ncccc2N1 | > 10 | > 10 | > 10 | 
